Data published in article PMC5723703 (Pharmacology Research & Perspectives, 2017).
Several values for one entry are separate records, joined by “and”; a condition that tells them apart may be missing. Equal values may be shown once. Read-outs that look alike come from different tables or passages of the source.

Legend:
S1P1 receptor [1] = target: T1, S1P1 receptor (Homo sapiens, UniProt P21453); format: biochemical
human S1P5 receptor = human S1P5 receptor (Homo sapiens, UniProt Q9H228); format: biochemical
rat trachea = assay: Isometric force development, isolated rat tracheal rings
S1P2 receptor [2] = target: T2, S1P2 receptor (Homo sapiens, UniProt O95136); format: biochemical
human bronchi = assay: Isometric force development, isolated human bronchial rings
Wistar rats [3] = assay: Blood lymphocyte count in rats after oral administration; format: in vivo, rat
Wistar rats [4] = assay: In vivo lung function; set-up: species or system rat; conditions: n = 10
Outline: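 Male Wistar rats (200-250 g), acclimatised at least 7 days, were unrestrained, conscious and breathing spontaneously in whole-body plethysmograph chambers (calibrated with a 5 mL air injection), one rat per chamber. Baseline was recorded for 120 min. Single oral dosing used 0.25% methylcellulose/0.05% Tween 80 vehicle, followed by recording for 6 h.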

C57BL/6 mice [5] = assay: Mouse MOG33-55 EAE model with spinal cord histopathology; format: in vivo
Outline: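 EAE was induced in 6-week-old female C57BL/6JOlaHsd mice with 150 μg MOG33-55 in CFA, s.c. into both flanks under isoflurane, plus a pertussis toxin boost. Dosing was 6 mg·kg^‐1·day^‐1 or vehicle (0.25% methylcellulose, 0.05% Tween 80) from day 0 or day 14, with daily scoring 0–5. Spinal cords were taken after saline perfusion, formalin-fixed, and 4 μm sections stained with HE and cresyl violet/Luxol fast blue; naïve mice served as controls.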

[6] = tested on: spontaneous hypertensive rats; assay: Blood pressure and heart rate by telemetry in conscious SHR; format: in vivo, rat
human S1P3 receptor = human S1P3 receptor (Homo sapiens, UniProt Q99500); format: biochemical
rat mesenteric arteries = assay: Isometric force development, isolated rat mesenteric arteries
Outline: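 After CO₂ euthanasia, two mesenteric artery rings (1.5 mm, 2nd and 3rd branch) were mounted on 20 μm wires in a wire myograph with modified Krebs-Henseleit buffer. Viability was checked with KCl 60 mmol/L. Endothelium was confirmed by acetylcholine (10^-5 mol/L) relaxation of rings precontracted with U46619 (10^-6 mol/L).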

S1P1 receptor [7] = target: T1, S1P1 receptor; assay: Ca2+ signaling in CHO cells expressing recombinant human S1P1 receptor; format: cell-based
S1P1 receptor [8] = target: T1, S1P1 receptor; format: biochemical; remark: listed apart in the source
[9] = Compound concentrations in rat plasma; format: in vivo; conditions: for plasma concentration at time of maximal lymphocyte count reduction (6 hours): rats
C57BL/6 mice [10] = assay: Lymphocyte count and plasma concentration in mice; format: in vivo, mouse; conditions: three repeated doses of 6 mg·kg^‐1·day^‐1, day 0 vs day 2 (data not shown)
S1P2 receptor [11] = target: T2, S1P2 receptor; assay: Impedance-based analysis of S1P2 receptor signaling in CHO-hS1P2 cells; format: cell-based; conditions: 0.05-5000 nM
human S1P4 receptor = target: T3, human S1P4 receptor (Homo sapiens, UniProt O95977); format: biochemical
T3 sequence (O95977 1-384): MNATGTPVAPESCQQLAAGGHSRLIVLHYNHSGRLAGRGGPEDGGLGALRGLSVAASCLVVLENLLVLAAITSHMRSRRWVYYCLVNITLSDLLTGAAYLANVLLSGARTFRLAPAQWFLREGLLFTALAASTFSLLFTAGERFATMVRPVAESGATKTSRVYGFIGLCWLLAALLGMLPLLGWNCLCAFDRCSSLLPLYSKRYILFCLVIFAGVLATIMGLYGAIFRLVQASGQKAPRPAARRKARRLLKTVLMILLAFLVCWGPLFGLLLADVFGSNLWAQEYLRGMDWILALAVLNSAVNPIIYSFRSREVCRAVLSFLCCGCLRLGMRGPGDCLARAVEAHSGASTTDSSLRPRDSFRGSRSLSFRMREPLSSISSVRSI
Outline: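 Membranes from CHO cells expressing recombinant human S1P4 were used for (35S)-GTPγS binding as a measure of G protein activation. EC50 was fitted with the compound's own maximal response as the top and the no-effect level of the lowest concentration as the bottom.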

S1P1 receptor [12] = target: T1, S1P1 receptor; assay: Ca2+ mobilization assay; format: cell-based
[13] = EC50 hS1P4, (35S)-GTPγS, CHO membranes, geometric mean, n = 2‐4
[14] = percentage of maximal response induced by 1 or 10 μmol·L^‐1 S1P

Chain of human S1P5 receptor (Q9H228 whole entry): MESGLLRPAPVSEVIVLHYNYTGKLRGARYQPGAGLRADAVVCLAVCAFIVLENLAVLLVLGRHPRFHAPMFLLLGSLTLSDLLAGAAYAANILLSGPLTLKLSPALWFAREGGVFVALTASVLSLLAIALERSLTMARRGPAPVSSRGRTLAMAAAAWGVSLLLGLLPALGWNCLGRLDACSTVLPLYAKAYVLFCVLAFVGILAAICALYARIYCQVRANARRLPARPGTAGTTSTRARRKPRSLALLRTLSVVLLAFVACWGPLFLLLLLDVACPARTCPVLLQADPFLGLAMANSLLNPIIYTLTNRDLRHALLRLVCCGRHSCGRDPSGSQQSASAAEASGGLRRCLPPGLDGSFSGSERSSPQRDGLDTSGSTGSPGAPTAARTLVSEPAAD
T1 sequence (P21453 whole entry): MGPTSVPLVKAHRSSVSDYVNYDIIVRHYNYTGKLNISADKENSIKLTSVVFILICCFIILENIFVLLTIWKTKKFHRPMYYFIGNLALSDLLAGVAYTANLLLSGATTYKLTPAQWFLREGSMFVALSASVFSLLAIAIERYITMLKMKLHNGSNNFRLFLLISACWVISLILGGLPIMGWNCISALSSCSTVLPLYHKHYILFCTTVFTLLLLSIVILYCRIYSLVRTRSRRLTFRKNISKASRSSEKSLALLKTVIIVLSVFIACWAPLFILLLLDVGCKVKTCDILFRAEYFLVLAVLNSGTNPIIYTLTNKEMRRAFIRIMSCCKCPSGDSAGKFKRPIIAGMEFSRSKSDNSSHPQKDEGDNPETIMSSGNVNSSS
Chain of human S1P3 receptor (Q99500 whole entry): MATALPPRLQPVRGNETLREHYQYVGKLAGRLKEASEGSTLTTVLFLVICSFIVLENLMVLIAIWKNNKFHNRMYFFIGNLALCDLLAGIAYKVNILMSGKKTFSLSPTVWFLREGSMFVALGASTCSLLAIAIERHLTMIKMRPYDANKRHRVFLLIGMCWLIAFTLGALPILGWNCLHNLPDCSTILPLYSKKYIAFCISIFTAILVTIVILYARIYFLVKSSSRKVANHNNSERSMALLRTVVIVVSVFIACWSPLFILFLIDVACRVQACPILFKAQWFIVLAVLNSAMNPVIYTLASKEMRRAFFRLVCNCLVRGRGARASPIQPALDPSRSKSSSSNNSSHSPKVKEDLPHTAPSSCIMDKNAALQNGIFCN
T2 sequence (O95136 whole entry): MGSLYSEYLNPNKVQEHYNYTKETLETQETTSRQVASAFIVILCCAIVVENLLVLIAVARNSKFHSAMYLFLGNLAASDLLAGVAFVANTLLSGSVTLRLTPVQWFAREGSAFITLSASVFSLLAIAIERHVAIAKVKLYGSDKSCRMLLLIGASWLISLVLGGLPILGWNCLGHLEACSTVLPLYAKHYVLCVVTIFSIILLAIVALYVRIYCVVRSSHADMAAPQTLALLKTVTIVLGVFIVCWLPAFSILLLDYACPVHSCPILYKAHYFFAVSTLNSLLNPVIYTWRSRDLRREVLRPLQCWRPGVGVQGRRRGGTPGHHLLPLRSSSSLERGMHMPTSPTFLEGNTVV

CCc1cc(-c2noc(-c3cc(OC)nc(C4CCCC4)c3)n2)cc(C)c1OC[C@@H](O)CO [Cenerimod, (S)‐3‐(4‐(5‐(2‐cyclopentyl‐6‐methoxypyridin‐4‐yl)‐1,2,4‐oxadiazol‐3‐yl)‐2‐ethyl‐6‐methylphenoxy)propane‐1,2‐diol]
fold higher potency on the S1P1 receptor compared to the natural ligand S1P (S1P1 receptor [1]; (35S)-GTPγS EC50 ratio): 16 fold | Emax (S1P1 receptor [1]; read-out: E max (%) hS1P1): 126% | EC50 (human S1P5 receptor): 36 nM | fold less potent on the S1P5 receptor than pFTY720 (human S1P5 receptor; (35S)-GTPγS EC50 ratio): 70 fold | fold more potent on the S1P5 receptor than the natural ligand S1P (human S1P5 receptor; (35S)-GTPγS EC50 ratio): twofold | Emax (human S1P5 receptor; read-out: E max (%) hS1P5): 65% | contraction of upper and lower rat trachea (rat trachea; highest tested concentration 10 μmol·L^‐1, n = 4): complete lack of response | EC50 (S1P2 receptor [2]): > 10 µM | agonist activity on the S1P2 receptor (S1P2 receptor [2]; up to the highest tested concentration (10 μmol·L^‐1)): no detectable agonist activity | contraction of human bronchi (human bronchi; 10 μmol·L^‐1): no contraction | single oral dose at which plateau of lymphocyte reduction is reached (Wistar rats [3]): 1 mg·kg^‐1 | time until lymphocyte count returned to predose levels (Wistar rats [3]; 1 mg·kg^‐1 single oral dose): ≤ 48 h | decrease of blood lymphocyte count (Wistar rats [3]; 1 mg·kg^‐1 single oral dose, P < .001): 63 ± 4% | blood lymphocyte count after dosing (Wistar rats [3]; 1 mg·kg^‐1 single oral dose, from 7900 ± 690 before dosing): 2900 ± 370 lymphocytes/μL | time until lymphocyte count returned to physiological levels after the last dose (Wistar rats [3]; 1 mg·kg^‐1·day^‐1 oral for 7 days (data not shown)): ≤ 2 days | reduction of blood lymphocyte count at 48 hours (Wistar rats [3]; 3 mg·kg^‐1 single oral dose): more than 40% | time until lymphocyte count returned to physiological levels after the last dose (Wistar rats [3]; 3 mg·kg^‐1·day^‐1 oral for 7 days (data not shown)): ≤ 4 days | reduction of peripheral blood lymphocyte count after 48 hours (Wistar rats [3]; 10 mg·kg^‐1 single oral dose): 65 ± 3% | Penh (index of bronchoconstriction) vs vehicle (Wistar rats [4]; 100 mg·kg^‐1 p.o., 4 hours evaluation period): did not increase | mice completely protected from disease development (C57BL/6 mice [5]; 6 mg·kg^‐1·day^‐1 from day 0 (preventive), n = 8): Five out of eight | clinical score reached (maximum reduction), all treated mice (C57BL/6 mice [5]; 6 mg·kg^‐1·day^‐1 from day 14 (therapeutic), n = 8): 0.5 | incidence and severity of spinal cord demyelination (C57BL/6 mice [5]; preventive or therapeutic regimen, 6 mg·kg^‐1·day^‐1): equally reduced | maximal clinical score of the individual mice that developed disease (C57BL/6 mice [5]; preventive treatment 6 mg·kg^‐1·day^‐1, three of eight mice): 2.5 and 3.0 and 0.5 | time to reach clinical score of 0.5 after treatment initiation, two mice (C57BL/6 mice [5]; therapeutic treatment): ≤ 11 days | effect on heart rate (HR) ([6]; 30 mg·kg^‐1 single oral dose): no effect | decrease of mean arterial blood pressure (MAP) ([6]; 30 mg·kg^‐1 single oral dose, 48 hours observation period): 9 ± 3 mmHg | EC50 (human S1P3 receptor): 228 nM | fold less active at the S1P3 receptor than S1P (human S1P3 receptor; (35S)-GTPγS EC50 ratio): at least 2000 fold | fold less active at the S1P3 receptor than pFTY720 (human S1P3 receptor; (35S)-GTPγS EC50 ratio): 400 fold | Emax (human S1P3 receptor; read-out: E max (%) hS1P3): 81% | contraction of rat mesenteric arteries (rat mesenteric arteries; 10 μmol·L^‐1, n = 4): did not contract | EC50 (S1P1 receptor [7]): 124 nM | EC50 (S1P1 receptor [8]): 2 nM | plasma concentration ([9]; 4 hours after oral administration of 100 mg·kg^‐1, Wistar rats (Penh study)): 4.4 ± 0.6 μg·mL^‐1 | Tmax ([9]; Wistar, rat, plasma, po): 3 h | plasma concentration at time of maximal lymphocyte count reduction (6 hours) ([9]; 1 mg·kg^‐1 single oral dose): 41 ± 2 ng·mL^‐1 | plasma concentration at time of maximal lymphocyte count reduction (6 hours) ([9]; 10 mg·kg^‐1 single oral dose): 869 ± 73 ng·mL^‐1 | compound accumulation (C57BL/6 mice [10]): absence of compound accumulation | S1P2 receptor agonist activity in more sensitive (cellular) assays (S1P2 receptor [11]): no S1P2 receptor agonist activity | EC50 (human S1P4 receptor; EC50 S1P4 receptor, (35S)-GTPγS, human recombinant receptor): 2100 nM | EC50 (human S1P4 receptor; [13]): 2130 nM | Emax (human S1P4 receptor; read-out: E max (%) hS1P4): 123% | EC50 (S1P1 receptor [12]): 1040 nM | fold less potent in Ca^2+ signaling than in (35S)‐GTPγS assays (S1P1 receptor [12]; HUVEC): approximately 500 fold

CCCCCCCCc1ccc(CCC(N)(CO)CO)cc1 [FTY720, reference compound]
Penh (index of bronchoconstriction) vs vehicle (Wistar rats [4]; 3 or 10 mg·kg^‐1 p.o. single dose): significant dose‐dependent increases | decrease of heart rate (HR) ([6]; 3 mg·kg^‐1 single oral dose): 26 ± 8 bpm | increase of mean arterial blood pressure (MAP) ([6]; 3 mg·kg^‐1 single oral dose, 48 hours observation period): 12 ± 2 mmHg

CCCCCCCCCCCCC/C=C/[C@@H](O)[C@@H](N)COP(=O)(O)O [S1P, Sphingosine‐1‐phosphate, reference compound]
constriction of lower rat trachea (rat trachea; 1 μmol·L^‐1, in presence of Ca^2+ (2.5 mmol·L^‐1), n = 3): induced lower rat trachea constriction | EC50 (human S1P3 receptor): 0.1 nM | EC50 (human S1P4 receptor; [13]): 60 nM | EC50 (S1P1 receptor [12]): 34 nM

CCCCCCCOc1ccc(CCC(N)(CO)COP(=O)(O)O)cc1C(F)(F)F (stereo not drawn) [p-amiselimod (pMT-1303)]
rat trachea constriction (rat trachea; lower rat trachea, 1 μmol·L^‐1 and 10 μmol·L^‐1): induced effective rat trachea constriction

CCCCCCCCc1ccc(CCC(N)(CO)COP(=O)(O)O)cc1 (stereo not drawn) [pFTY720, reference compound]
E max (%) hS1P5 (human S1P5 receptor; [14]): 43% | contraction of upper and lower rat trachea (rat trachea; 10, 100 or 1000 nmol·L^‐1, n = 4): concentration‐dependent contractile response | E max (%) hS1P2 (S1P2 receptor [2]; [14]): 11% | E max contraction of human bronchi (human bronchi; % of reference contraction to KCl (50 mmol·L^‐1), mean ± SEM, n = 4): 86.5 ± 20.2% | pEC50 contraction of human bronchi (human bronchi; mean ± SEM, n = 4): 6.4 ± 0.5 | contraction of rat mesenteric arteries (rat mesenteric arteries; 1, 10 or 100 nmol·L^‐1, n = 4): concentration‐dependent contraction | E max (%) hS1P4 (human S1P4 receptor; [14]): 109% | EC50 (human S1P4 receptor; read-out: EC50 hS1P4, (35S)-GTPγS, CHO membranes, geometric mean, n = 2‐4): 64 nM
